Assay results pooled from the literature.
Each line is one published result; the experiments were not run side by side.
Cell line: Vero
Read-out: cell growth or viability

| Compound | assay | setting | CC50 [µM] |
| --- | --- | --- | --- |
| C#Cc1cccc(Nc2ncnc3cc(OCCOC)c(OCCOC)cc23)c1 | resazurin |  | > 60 |
| COC(=O)N[C@H](C(=O)N1C[C@H](n2cc(-c3ccccc3)nn2)C[C@H]1c1ncc(-c2ccc(-c3ccc(-c4cnc([C@@H]5C[C@@H](n6cc(-c7ccccc7)nn6)CN5C(=O)[C@@H](NC(=O)OC)C(C)C)[nH]4)cc3)cc2)[nH]1)C(C)C |  |  | > 100 |
| FC(F)(F)c1cccc(Nc2nc(NCCOc3ccccc3)nc3[nH]cnc23)c1 | ATP luminescence |  | > 200 |
| CCC(CC)COC(=O)[C@H](C)N[P@](=O)(OC[C@H]1O[C@@](C#N)(c2ccc3c(N)ncnn23)[C@H](O)[C@@H]1O)Oc1ccccc1 |  |  | > 13 |
| C=C(c1ccc(C(=O)O)cc1)c1cc2c(cc1C)C(C)(C)CCC2(C)C | WST-1 | 18 h | > 40 |
| COC(=O)N[C@H](C(=O)N1C[C@@H](n2cc(C(=O)OC)nn2)C[C@H]1c1ncc(-c2ccc(-c3ccc(-c4cnc([C@@H]5C[C@H](n6cc(C(=O)OC)nn6)CN5C(=O)[C@@H](NC(=O)OC)C(C)C)[nH]4)cc3)cc2)[nH]1)C(C)C |  |  | > 100 |
| CC(C)(C)[C@H](NS(=O)(=O)C(F)(F)F)C(=O)N1[C@@H]2CC[C@@H](C2)[C@H]1C(=O)N[C@@H](C[C@@H]1CCNC1=O)C(=O)c1nc2ccccc2s1 |  | 48 h | > 50 |
| CCN(CC)CCNC(=O)c1c(C)[nH]c(/C=C2\C(=O)Nc3ccc(F)cc32)c1C | resazurin |  | 25 |
| CCOC(=O)c1c(NCc2ccc(SC)cc2)c2cccc(C)c2[nH]c1=O | MTS | 48 h | > 100 |
| CC(C)C[C@H](NC(=O)OCc1ccccc1)C(=O)N[C@@H](CC(C)C)C(=O)N[C@@H](CC(C)C)C(=O)C(=O)Nc1ccccc1 | ATP luminescence | 48 h | 16 |
| COc1cc2ncnc(Nc3ccc(F)c(Cl)c3)c2cc1OCCCN1CCOCC1 | resazurin |  | > 60 |
| CC(C)(C)NC(=O)N[C@H](C(=O)N1C[C@H]2[C@@H]([C@H]1C(=O)NC(CC1CCC1)C(=O)C(N)=O)C2(C)C)C(C)(C)C (stereo partly drawn) | neutral red | 48 h | > 100 |
| Clc1ccc(C(Cn2ccnc2)OCc2csc3c(Cl)cccc23)c(Cl)c1 (stereo not drawn) | WST-1 | 18 h | ~21.2 |
| O=C(NCc1ccc(F)cc1)c1cccc(Nc2ccc(-c3ccccc3)nn2)c1 | MTS | 48 h | > 100 |
| COc1ccc(C[C@H](NC(=O)[C@H](C)NC(=O)CN2CCOCC2)C(=O)N[C@@H](Cc2ccccc2)C(=O)C(=O)Nc2ccccc2)cc1 | ATP luminescence | 48 h | 71.1 |
